T cell modulator – modulates CD8 T cell binding to vesicles; 2C CD8+ T cell-vesicle binding, flow cytometry; active compounds read low; response (vesicle binding), % at 7 µM; 330,000 tested, 0.068% active;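 active means response, share of CD8 T cells binding vesicles, and their 90th percentile fluorescence all below set limits, cut at about 80% in these data, passing the limit was not always enough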;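 further: values below 100% mean blocked vesicle binding to the CD8+ T cells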
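material = purified 2C TCR transgenic mouse naive CD8+ T cells | controls = Unloaded micro-vesicles (low), QL9 vesicles with 0.7% DMSO (high) | detection = cytometric PE anti-B7-1 and Alexa647 anti-CD8 signals after 1% paraformaldehyde fixation | incubation = binding step 1.5 h, 37 °C, antibody labelling 20 min, ice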
p-CIP stab down – compounds decreasing mouse p/CIP protein stability; Q05BA5; F442A p/CIP-EGFP cells, EGFP fluorescence, 16 h; decrease of EGFP signal, % at 10 µM; 290,000 tested, 0.01% active;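 active means EGFP signal decrease of at least 30% at 10 µM or well 3 SD below plate mean, unless failing retest; inactive means the rest, including hits failing retest or dose response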
DSG3 Ab inh – human desmoglein-3 autoantibody binding inhibition; DSG3-coupled beads, scFv-anti-DSG3-GFP binding, flow cytometry; active compounds read low; AID 588358; P32926; binding (percent of control), % at 10 µM; 310,000 tested, 0.48% active;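 active means binding more than 3 SD below its plate's average and above zero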;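 further: hits lower antibody fragment binding to DSG3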
GPR7 antagonist – blocks human GPR7 receptor signaling | GPR7-expressing cells, fluorescence antagonist assay | 290,000 tested, 1.1% active | inhibition, % at 4.4 µM | AID 1861; in the data active means inhibition above about 16%, passing the limit was not always enough;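 further: cells stimulated with the agonist NPW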
Target sequence (P48145 whole entry, looked up): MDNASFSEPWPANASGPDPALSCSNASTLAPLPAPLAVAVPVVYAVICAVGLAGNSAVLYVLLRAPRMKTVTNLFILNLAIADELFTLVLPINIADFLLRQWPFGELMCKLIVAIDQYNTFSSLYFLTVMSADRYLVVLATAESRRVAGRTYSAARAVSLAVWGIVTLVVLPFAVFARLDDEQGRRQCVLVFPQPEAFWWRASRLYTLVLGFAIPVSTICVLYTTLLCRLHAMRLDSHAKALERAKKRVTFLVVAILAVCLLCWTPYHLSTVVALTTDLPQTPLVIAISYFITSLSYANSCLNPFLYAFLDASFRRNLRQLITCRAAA
CHT block – inhibits the human high affinity choline transporter | Q9GZV3 | AID 488975 | CHT-expressing cells, membrane potential dye, choline response; active compounds read low | 310,000 tested, 0.86% active | B-score at 10 µM;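 active means B-score over 3 SD under the library average, and starting fluorescence ratio not unusually high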;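 further: choline stimulus applied at its EC90 after an EC20 pre-addition; B-score computed on integrated fluorescence ratio after choline addition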
CHT allo act – allosteric activators of human choline transporter CHT; B-score at 10 µM; AID 488977; CHT-expressing cells, membrane potential dye, choline EC20; active compounds read high; LV-AA mutant CHT in HEK293 cells; 310,000 tested, 0.49% active; Q9GZV3;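 active means initial fluorescence not abnormally high and integrated response B-score, plate-corrected, over 3 SD above library mean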
Hits are given with their value; ! = not confirmed by another sample. Hits are enriched below; roughly 2.3% of the tested compounds scored in any of these assays.

How did CCCCCCCCCCn1c2c(c(=N)c3c1CCC3)CCC2 do in these assays?
T cell modulator: inactive; p-CIP stab down: inactive; DSG3 Ab inh: inactive; GPR7 antagonist: 77; CHT block: inactive; CHT allo act: 16

What do the screens show for `CCOc1cc(N2CCOCC2)c(OCC)cc1NC(=O)c1ccccc1N1CCCC1=O`?
DSG3 Ab inh: inactive

What do the screens show for `Fc1ccc(Nc2nc(-c3ccncc3)nc3ccccc23)cc1`?
T cell modulator: inactive; p-CIP stab down: inactive; DSG3 Ab inh: 85.5; GPR7 antagonist: inactive; CHT block: inactive; CHT allo act: inactive

What do the screens show for `COc1ccc(C(=O)/C=C/N(C)C)cc1OC`?
T cell modulator: inactive; p-CIP stab down: inactive; DSG3 Ab inh: inactive; GPR7 antagonist: inactive; CHT block: inactive; CHT allo act: inactive

How did O=C(CSc1ncn[nH]1)CSc1ncn[nH]1 do in these assays?
T cell modulator: 11; p-CIP stab down: inactive; DSG3 Ab inh: inactive; GPR7 antagonist: inactive; CHT block: inactive; CHT allo act: inactive

How did CCC(C)c1ccc(O)c(NC(=S)NC(=O)c2cccs2)c1 (centres undefined) do in these assays?
DSG3 Ab inh: inactive

How did CN(C)c1ccc(C(=O)c2ccc(N(C)C)c3ccccc23)cc1 do in these assays?
T cell modulator: inactive; p-CIP stab down: inactive; DSG3 Ab inh: inactive; GPR7 antagonist: inactive; CHT block: inactive; CHT allo act: 10

What do the screens show for `c1ccc(CSc2nnc3c(n2)OC(c2ccco2)Nc2ccccc2-3)cc1` (centres undefined)?
T cell modulator: inactive; p-CIP stab down: inactive; DSG3 Ab inh: 61; GPR7 antagonist: inactive; CHT block: inactive; CHT allo act: inactive

How did CCCCCCN1C[C@@H](O)[C@H](n2cc(-c3ccc(F)cc3)nn2)C[C@@H]1c1ccccc1 do in these assays?
DSG3 Ab inh: inactive

How did CC1CCC(C(=O)c2c(O)c3ccccc3oc2=O)CC1 (centres undefined) do in these assays?
T cell modulator: inactive; p-CIP stab down: inactive; DSG3 Ab inh: inactive; GPR7 antagonist: inactive; CHT block: -11; CHT allo act: inactive

How did CC(=O)[C@@]1(O)CC[C@H]2[C@@H]3CCC4=CC(=O)CC[C@]4(C)[C@H]3[C@@H](O)C[C@@]21C do in these assays?
T cell modulator: inactive; p-CIP stab down: inactive; DSG3 Ab inh: inactive; GPR7 antagonist: inactive; CHT block: -6.6; CHT allo act: inactive

What do the screens show for `COc1cccc(C(=O)Nc2ccc(NC(=O)Cc3ccccc3)cc2)c1`?
T cell modulator: inactive; p-CIP stab down: inactive; DSG3 Ab inh: 92; GPR7 antagonist: inactive; CHT block: inactive; CHT allo act: inactive

Results for CCCCCC(=O)NCC(C)NC(=O)CCCCC (centres undefined) ?
T cell modulator: 0.0; p-CIP stab down: inactive; DSG3 Ab inh: inactive; GPR7 antagonist: inactive; CHT block: inactive; CHT allo act: inactive

What do the screens show for `O=C(Nc1ccc([N+](=O)[O-])cc1)C(c1ccccc1)c1ccccc1`?
DSG3 Ab inh: inactive

How did O=C(Nc1ccc(N2CCOCC2)cc1N1CCOCC1)c1ccccc1 do in these assays?
T cell modulator: inactive; DSG3 Ab inh: inactive

What do the screens show for `Cc1ccccc1CSc1nnc(-c2ccco2)n1Cc1ccco1`?
T cell modulator: inactive; p-CIP stab down: inactive; DSG3 Ab inh: inactive; GPR7 antagonist: 17; CHT block: inactive; CHT allo act: inactive

Results for C=CC1CN2CCC1CC2C(O)c1ccnc2ccc(OC)cc12 (centres undefined) ?
DSG3 Ab inh: inactive

Results for Cc1nn(-c2ccccc2)c2c1C(c1ccc(O)c(O)c1)N1C(=N2)C(Nc2ccccc2)=Nc2ccccc21 (centres undefined) ?
T cell modulator: inactive; p-CIP stab down: inactive; DSG3 Ab inh: inactive; GPR7 antagonist: inactive; CHT block: inactive; CHT allo act: inactive

How did CCCCCCCCCn1c2c(c(=N)c3c1CCC3)CCCC2 do in these assays?
p-CIP stab down: inactive; GPR7 antagonist: 68

How did O=c1cc(CSc2nc(NCc3ccc(Cl)cc3)c3ccccc3n2)nc2ccc(Cl)cn12 do in these assays?
DSG3 Ab inh: inactive

Results for N#Cc1ccc2sn(-c3ccccc3)c(=O)c2c1 ?
DSG3 Ab inh: 41

What do the screens show for `CC1CCCN(S(=O)(=O)c2ccc3c(c2)OCCO3)C1` (centres undefined)?
DSG3 Ab inh: inactive

How did O=C(Nc1ccc2oc(=O)ccc2c1)c1ccc(-c2ccccc2[N+](=O)[O-])o1 do in these assays?
T cell modulator: inactive; p-CIP stab down: inactive; DSG3 Ab inh: 83; GPR7 antagonist: inactive; CHT block: inactive; CHT allo act: inactive

What do the screens show for `O=C(c1cc2ccccc2o1)N1CCN(Cc2nc3ccccc3s2)CC1`?
DSG3 Ab inh: inactive

What do the screens show for `c1ccc(-c2ccc(C(c3ccccc3)n3ccnc3)cc2)cc1` (centres undefined)?
T cell modulator: inactive; p-CIP stab down: inactive; DSG3 Ab inh: inactive; GPR7 antagonist: 36!; CHT block: inactive; CHT allo act: inactive

Results for COC(=O)[C@]1(C)N[C@H](CN(C)S(=O)(=O)c2ccc(F)cc2)[C@@H]2C(=O)N(C)C(=O)[C@@H]21 ?
T cell modulator: inactive; DSG3 Ab inh: inactive

What do the screens show for `CSc1nnc(NC(=O)c2nc(S(=O)(=O)Cc3ccccc3)ncc2Cl)s1`?
T cell modulator: inactive; p-CIP stab down: inactive; DSG3 Ab inh: inactive; GPR7 antagonist: inactive; CHT block: -9.2; CHT allo act: inactive

How did CC1(C)CC(=O)C=C(c2cccc3c2sc2ccccc23)C1 do in these assays?
T cell modulator: inactive; DSG3 Ab inh: inactive

What do the screens show for `O=C(NC(=S)Nc1cc([N+](=O)[O-])ccc1O)c1ccc2c(c1)OCO2`?
T cell modulator: inactive; p-CIP stab down: inactive; DSG3 Ab inh: inactive; GPR7 antagonist: inactive; CHT block: inactive; CHT allo act: inactive

Results for CCOc1ccc(NC(=O)CSc2nnc(C)n2CC)cc1 ?
T cell modulator: inactive; p-CIP stab down: inactive; DSG3 Ab inh: 78; GPR7 antagonist: inactive; CHT block: inactive; CHT allo act: inactive

What do the screens show for `C[C@@H]1CCCCO[C@@H](CN(C)C(=O)C2CCCCC2)[C@@H](C)CN([C@H](C)CO)C(=O)c2cc(NC(=O)NC3CCCCC3)ccc2O1`?
DSG3 Ab inh: inactive

Results for CCOC(=O)c1c(NC(=O)CSc2nnc(C)s2)sc2c1CCN(C)C2 ?
T cell modulator: inactive; p-CIP stab down: inactive; GPR7 antagonist: inactive; CHT block: inactive; CHT allo act: 7.6

What do the screens show for `CC(/C=C/c1ccc(C)o1)=C\C(=O)O`?
T cell modulator: 66; p-CIP stab down: inactive; GPR7 antagonist: inactive; CHT block: inactive; CHT allo act: inactive

What do the screens show for `COc1ccc(-c2cc(C(=O)N/N=C/c3ccc4c(c3)OCO4)c3ccccc3n2)c(OC)c1`?
T cell modulator: inactive; p-CIP stab down: inactive; DSG3 Ab inh: 77; GPR7 antagonist: inactive; CHT block: inactive; CHT allo act: inactive

Compound activity as filed in PubChem BioAssay.
